Assay results from ChEMBL document CHEMBL1151735, “Further studies with the 2-amino-1,3-thiazol-4(5H)-one class of 11beta-hydroxysteroid dehydrogenase type 1 inhibitors: reducing pregnane X receptor activity and exploring activity in a monkey pharmacodynamic model” (J Med Chem, 2008).

Assays:
[1] = target: T1, PXR (nuclear receptor subfamily 1 group I member 2) (Homo sapiens, UniProt O75469); experiment: Transactivation of human PXR transfected in HEK cells at 2 uM by luciferase reporter gene assay relative to 12.5 uM rifampin; format: cell-based; conditions: HEK293 cells transfected with human PXR, read-out: Activity
T1 sequence (O75469 whole entry): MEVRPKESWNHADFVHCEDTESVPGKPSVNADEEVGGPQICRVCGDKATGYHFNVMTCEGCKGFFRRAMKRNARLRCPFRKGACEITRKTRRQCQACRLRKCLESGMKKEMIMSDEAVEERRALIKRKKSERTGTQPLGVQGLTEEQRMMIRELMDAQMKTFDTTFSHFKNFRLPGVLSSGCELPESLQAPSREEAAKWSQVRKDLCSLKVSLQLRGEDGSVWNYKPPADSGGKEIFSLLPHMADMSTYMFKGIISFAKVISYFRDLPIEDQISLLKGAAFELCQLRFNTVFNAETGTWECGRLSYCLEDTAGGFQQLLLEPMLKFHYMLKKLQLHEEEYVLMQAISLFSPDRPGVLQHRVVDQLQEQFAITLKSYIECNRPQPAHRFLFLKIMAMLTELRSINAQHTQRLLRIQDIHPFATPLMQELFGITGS
Outline: (§1)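 HEK cells transfected with human PXR fused to a firefly luciferase reporter. Luciferase activity is expressed as percent of the 12.5 µM rifampin response. Run in triplicate; SEM reported.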

[2] = target: T2, Nuclear receptor subfamily 1 group I member 2 (Homo sapiens, UniProt O75469); experiment: Transactivation of human PXR transfected in HEK cells at 20 uM by luciferase reporter gene assay relative to 12.5 uM rifampin; format: cell-based; conditions: hek293, 20 µM; outline: as §1
T2 sequence (O75469 whole entry): T1 sequence (O75469 whole entry)

[3] = target: T3, 11-beta-hydroxysteroid dehydrogenase 1 (Homo sapiens, UniProt P28845); experiment: Inhibition of human recombinant 11beta-HSD1 expressed in Escherichia coli using [3H]cortisone by scintillation proximity assay
T3 sequence (P28845 whole entry): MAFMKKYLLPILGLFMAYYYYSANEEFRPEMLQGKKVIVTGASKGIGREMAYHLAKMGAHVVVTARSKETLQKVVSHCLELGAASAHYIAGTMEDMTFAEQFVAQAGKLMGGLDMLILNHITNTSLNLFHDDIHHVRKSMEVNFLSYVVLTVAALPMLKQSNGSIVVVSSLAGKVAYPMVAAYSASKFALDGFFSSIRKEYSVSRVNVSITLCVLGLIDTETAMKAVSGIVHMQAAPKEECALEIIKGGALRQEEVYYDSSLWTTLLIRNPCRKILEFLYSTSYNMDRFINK

[4] = target: T3, 11-beta-hydroxysteroid dehydrogenase 1; experiment: Inhibition of human 11beta-HSD1 expressed in CHO cells assessed as conversion of cortisone to cortisol by ELISA; format: cell-based
[5] = target: T4, 11-beta-hydroxysteroid dehydrogenase type 2 (Homo sapiens, UniProt P80365); experiment: Inhibition of human 11beta-HSD2 expressed in CHO cells using [3H]cortisol by scintillation proximity assay; format: cell-based
T4 sequence (P80365 whole entry): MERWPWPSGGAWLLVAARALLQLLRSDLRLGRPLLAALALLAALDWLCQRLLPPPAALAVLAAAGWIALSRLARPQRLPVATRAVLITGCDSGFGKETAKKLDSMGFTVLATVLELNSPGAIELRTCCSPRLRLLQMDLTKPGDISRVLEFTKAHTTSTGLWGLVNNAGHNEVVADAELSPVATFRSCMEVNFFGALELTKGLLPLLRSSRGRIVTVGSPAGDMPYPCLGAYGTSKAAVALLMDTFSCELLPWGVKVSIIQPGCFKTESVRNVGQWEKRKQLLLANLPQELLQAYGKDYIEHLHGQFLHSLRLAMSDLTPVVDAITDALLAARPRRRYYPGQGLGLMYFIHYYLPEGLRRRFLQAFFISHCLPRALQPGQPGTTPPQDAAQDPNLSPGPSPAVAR
Outline: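 Human 11β-HSD2 from CHO cells with [3H]cortisol 3 nM and NAD+ 300 µM, in 0.1 M sodium phosphate pH 7.6. 1 h at room temperature, then stopped with 18β-glycyrrhetinic acid. Anticortisol antibody and antimouse SPA beads added for 30 min; radiometric read-out.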

[6] = tested on: Hepatocyte; experiment: Induction of CYP3A4 in cryopreserved human hepatocytes from male DJV donars with no adverse medical history or substance or alcohol abuse assessed as mRNA expression at 20 uM relative to 20 uM rifampin; format: functional
[7] = tested on: Hepatocyte; experiment: Induction of CYP3A4 in cryopreserved human hepatocytes from female NPV donars with history of tobacco and substance usage assessed as mRNA expression at 20 uM relative to 20 uM rifampin; format: functional
[8] = target: T5, Cytochrome P450 3A4 (Homo sapiens, UniProt P08684); experiment: Induction of CYP3A4 activity in cryopreserved human hepatocytes from male DJV donars with no adverse medical history or substance or alcohol abuse at 20 uM relative to 20 uM rifampin
T5 sequence (P08684 whole entry): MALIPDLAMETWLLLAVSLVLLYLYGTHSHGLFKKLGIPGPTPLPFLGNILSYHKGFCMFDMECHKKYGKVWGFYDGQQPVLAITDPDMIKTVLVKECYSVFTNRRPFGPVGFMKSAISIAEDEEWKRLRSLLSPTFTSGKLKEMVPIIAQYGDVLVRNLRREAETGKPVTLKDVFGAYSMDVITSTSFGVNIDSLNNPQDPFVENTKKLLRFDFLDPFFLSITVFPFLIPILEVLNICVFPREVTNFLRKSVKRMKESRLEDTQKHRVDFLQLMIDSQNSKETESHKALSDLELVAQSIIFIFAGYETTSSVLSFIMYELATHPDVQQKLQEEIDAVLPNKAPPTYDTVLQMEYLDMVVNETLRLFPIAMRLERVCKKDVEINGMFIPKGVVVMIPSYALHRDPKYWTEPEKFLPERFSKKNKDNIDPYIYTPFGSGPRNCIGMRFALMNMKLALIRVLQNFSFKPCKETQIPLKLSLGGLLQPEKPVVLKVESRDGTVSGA

[9] = target: T5, Cytochrome P450 3A4; experiment: Induction of CYP3A4 activity in cryopreserved human hepatocytes from female NPV donars with history of tobacco and substance usage at 20 uM relative to 20 uM rifampin

activity at 2 µM [1]	Activity [2]	Ki [3]	IC50 [4]	IC50 [5]	SMILES	further results
6.7%	97%	–	–	–	C[C@H](NC1=NC(=O)C(C)(c2ccc(C3(C(N)=O)CC3)cc2)S1)c1ccc(F)cc1 (stereo not given in full)	–
–	28%	–	–	–	C[C@H](NC1=NC(=O)C(C)(CC(C)(C)O)S1)c1ccc(F)cc1 (stereo not given in full)	–
–	45%	–	–	–	C[C@H](NC1=NC(=O)[C@@](C)(C(F)(F)F)S1)c1ccccc1F	Activity [6]: 110%; Activity [7]: 67%; Activity [8]: 64%; Activity [9]: 56%

Further lines, the compound ahead of its results:

SMILES	activity at 2 µM [1]	Activity [2]	Ki [3]	IC50 [4]	IC50 [5]	further results
C[C@H](NC1=NC(=O)C(C)(c2ccc(F)cc2)S1)c1ccc(F)cc1 (stereo not given in full)	64%	65%	–	–	–	–
C[C@H](NC1=NC(=O)C(C)(c2ccc(C(=O)N3CCCC3)cc2)S1)c1ccc(F)cc1 (stereo not given in full)	4.1%	35%	–	–	–	–
C[C@H](NC1=NC(=O)C(C)(C2(O)CCCC2)S1)c1ccc(F)cc1 (stereo not given in full)	–	61%	25 nM	11 nM	> 10000 nM	–
CC(C(=O)N[C@H]1C2CC3CC1C[C@](O)(C3)C2)N1CCN(c2ccc(C(F)(F)F)cn2)CC1 (stereo not given in full)	–	–	–	5 nM	–	–
C[C@H](NC1=NC(=O)C(C)(C(C)(C)O)S1)c1ccccc1C(F)(F)F (stereo not given in full)	–	43%	25 nM	43 nM	> 10000 nM	–
C[C@H](NC1=NC(=O)C(C)(C(C)(C)O)S1)c1ccccc1F (stereo not given in full)	–	19%	34 nM	70 nM	> 10000 nM	–
